“Also recorded” adds a separate entry of the source.
Tested on: heat shock protein 70 (HSP70)
Assay: Western blot analysis of HSP70 expression in U251 cells
Format: cell-based, human
Conditions: for Stress response (heat shock effect and oxidative stress effect) following treatment: effect abrogated by N-acetyl-cysteine; for HSP70 total cell expression (western blot): 5 μM, 24 h post-treatment
Summary of the method: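 U251 glioblastoma cells were grown in DMEM with 10% FBS and 1% penicillin/streptomycin at 37 °C and 5% CO2, plated sub-confluent and grown overnight. They were treated with test compound at 0, 0.1, 0.5, 1 and 5 μM for 24 h. Lysate proteins were quantified, run on SDS–PAGE, transferred to nitrocellulose and probed with anti-HSP70 (1:1000), with actin (1:50,000) as loading control and HRP secondaries (1:5000).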

Structure (SMILES)	Stress response (heat shock effect and oxidative stress effect) following treatment	HSP70 total cell expression (western blot)
C=C1C(=O)O[C@@H]2C[C@@]1(C)OC[C@H]2[C@H]1CC[C@H]2[C@@H]3C[C@@H](O)[C@@]45C[C@H]4CC(=O)[C@]5(C)[C@H]3CC[C@]12C [Compound 1, (20R,22R,24R)-21,24-epoxy-3α,5α-cyclo-1-oxowitha-25(27)-enolide]	do not exhibit this stress response	–
C=C1C(=O)O[C@@H]2C[C@]1(C)OC[C@H]2[C@H]1CC[C@H]2[C@@H]3CC=C4CC=CC(=O)[C@]4(C)[C@H]3C[C@@H](O)[C@]12C [Compound 2, (20R,22R,24R)-21,24-epoxy-12β-hydroxy-1-oxowitha-2,25,25(27)-trienolide]	observed	upregulation was observed; also recorded: markedly upregulated
C=C1C(=O)O[C@@H]2C[C@]1(C)OC[C@H]2[C@H]1CC[C@H]2[C@@H]3CC=C4CC=CC(=O)[C@]4(C)[C@H]3CC[C@]12C [Compound 3, withametelin]	observed	upregulation was observed; also recorded: markedly upregulated
C=C1C(=O)O[C@@H]2C[C@]1(C)OC[C@H]2[C@H]1CC[C@H]2[C@@H]3C[C@@H](O)[C@@]4(O)CC=CC(=O)[C@]4(C)[C@H]3CC[C@]12C [Compound 4, withametelin O]	do not exhibit this stress response	–
C=C1C(=O)O[C@@H]2C[C@]1(C)OC[C@H]2[C@H]1CC[C@H]2[C@@H]3C[C@H]4O[C@]45CC=CC(=O)[C@]5(C)[C@H]3CC[C@]12C [Compound 5, withametelin F]	observed	upregulation was observed; also recorded: markedly upregulated
